Source: PubChem
Shown are actives, neighbours in structure and some others; about 3.1% of the full set was active somewhere.
OX1R antag-1: antagonists of human orexin 1 receptor (OX1R) | OX1R-expressing cells, FRET antagonist read-out | inhibition, % at 6.6 µM | 330,000 tested, 1.8% active | AID 485270, 2010; in the data active means inhibition mostly above about 38%, no sharp cut-off; inactive means mostly below about 40%
OX1R antag-2: OX1R (HCRTR1) antagonists, primary screen, fluorescence, CHO/OX1R cells, Fluo-8 calcium, orexin A. Orexin/Hypocretin receptor type 1 (Homo sapiens), O43613. inhibition, % at 5 µM. Fluo-8 calcium fluorescence. 330,000 tested, 0.43% active;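 active means inhibition above its plate's threshold, mean inhibition of all tested compounds on the plate plus 3 SD, cut at about 37% in these data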
GalR3 antag: GalR3 antagonists in HEK293 cells, primary screen, cell-based, fluorescence readout; Galanin receptor type 3 (Homo sapiens), O60755; HEK293 GalR3-CNG cAMP membrane potential fluorescence; galR3 body fused to GalR1 C-terminus; inhibition, % at 3 µM; 360,000 tested, 0.44% active;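 active means inhibition above the screen-wide average plus 3 SD, cut at about 13% in these data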;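 further: forskolin and galanin both at EC90 stimulate the cells; cAMP rise reported by CNG channel membrane potential dye signal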
Target sequence (O60755 1-299 limits assumed): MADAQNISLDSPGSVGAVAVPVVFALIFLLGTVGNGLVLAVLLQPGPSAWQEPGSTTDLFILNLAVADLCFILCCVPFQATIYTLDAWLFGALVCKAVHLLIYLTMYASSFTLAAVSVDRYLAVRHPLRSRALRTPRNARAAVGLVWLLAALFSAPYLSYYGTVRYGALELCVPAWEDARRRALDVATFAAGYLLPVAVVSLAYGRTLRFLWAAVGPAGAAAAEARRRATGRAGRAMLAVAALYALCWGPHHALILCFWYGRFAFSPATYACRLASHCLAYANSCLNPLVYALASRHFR
GPR7 antag: GPR7 receptor antagonists, primary screen, cell-based, fluorescence, single concentration | inhibition, % at 4.4 µM | 290,000 tested, 1.1% active | Neuropeptides B/W receptor type 1 (Homo sapiens), P48145 | GPR7-expressing cells, fluorescence antagonist assay; in the data active means inhibition above about 16%, passing the limit was not always enough;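 further: cells stimulated with the agonist NPW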
Target sequence (P48145 whole entry, looked up): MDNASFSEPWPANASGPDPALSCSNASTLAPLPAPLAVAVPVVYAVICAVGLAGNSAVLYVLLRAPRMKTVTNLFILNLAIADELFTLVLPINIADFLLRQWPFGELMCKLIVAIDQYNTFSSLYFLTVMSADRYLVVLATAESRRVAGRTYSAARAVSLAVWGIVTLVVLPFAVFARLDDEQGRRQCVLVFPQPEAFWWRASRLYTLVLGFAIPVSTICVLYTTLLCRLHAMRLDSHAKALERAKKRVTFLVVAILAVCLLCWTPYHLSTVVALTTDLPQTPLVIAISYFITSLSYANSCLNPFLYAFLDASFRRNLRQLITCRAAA
CHO parental Ca: ATP-evoked calcium signal inhibitors, parental CHO, primary screen, counter-screen for OX1R antagonist project, cell-based, fluorescence, Fluo-8 calcium dye. parental CHO-K1, ATP-induced calcium, Fluo-8 fluorescence. inhibition, % at 5.6 µM. 330,000 tested, 0.63% active. AID 463079, 2010;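 active means inhibition above that plate's mean sample inhibition plus 3 SD, cut at about 26% in these data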
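Test system: untransfected parental CHO cell line; also added: ATP stimulus; dosing: 5.6 µM, single dose; signal: calcium-sensitive Fluo-8 fluorescence; measure: percent inhibition of ATP-evoked calcium rise, normalized to controls; benchmarks: low control ATP plus DMSO, high control DMSO only; replication: one well per compound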
A number is an active result.

Cc1ccc([C@@H]2CC=C(C(=O)O)[C@H](c3ccc(F)cc3)N2S(=O)(=O)c2ccccc2C)cc1 was read as OX1R antag-1 57, OX1R antag-2 inactive, GalR3 antag inactive and CHO parental Ca inactive.
`CCNC(=O)NC(=O)c1csc([N+](=O)[O-])c1` gave OX1R antag-1 40, OX1R antag-2 inactive, GalR3 antag inactive, GPR7 antag inactive and CHO parental Ca inactive.
For CCOCCCn1c(=N)c(C(=O)NCc2ccc3c(c2)OCO3)cc2c(=O)n3cccc(C)c3nc21 the results were OX1R antag-1 42, OX1R antag-2 inactive, GPR7 antag inactive and CHO parental Ca inactive.
c1ccc(OCCNc2ccn3nc(-c4ccco4)cc3n2)cc1 was read as GalR3 antag inactive.
Screening COc1ccc(Cl)cc1NC(=O)CN(c1ccccc1)S(=O)(=O)N(C)C returned OX1R antag-1 53, OX1R antag-2 inactive, GalR3 antag inactive, GPR7 antag inactive and CHO parental Ca inactive.
Screening O=C(COC(=O)c1ccccc1[N+](=O)[O-])c1ccc(C2CCCCC2)cc1 returned OX1R antag-1 inactive, OX1R antag-2 inactive, GalR3 antag inactive, GPR7 antag inactive and CHO parental Ca 47.0.
`CC(C)Nc1ncnc2c1ncn2[C@H]1CN(Cc2ccc(Cl)cc2)C[C@@H](CO)O1` gave GalR3 antag inactive.
For Nc1ccccc1NC(=O)NC(=O)c1ccccc1 the results were OX1R antag-1 inactive, OX1R antag-2 inactive, GalR3 antag inactive, GPR7 antag inactive and CHO parental Ca inactive.
Screening O=C(Nc1cc(Cl)ccc1Cl)C1Cc2ccccc2O/C1=N\O (stereo not drawn) returned GalR3 antag inactive and GPR7 antag inactive.
`CCOC(=O)C1=C(O)C(=O)N(c2ccc(S(N)(=O)=O)cc2)C1c1ccc([N+](=O)[O-])cc1` (stereo not drawn) gave OX1R antag-1 inactive, OX1R antag-2 inactive, GalR3 antag inactive, GPR7 antag inactive and CHO parental Ca inactive.
Screening CCCn1c(=N)c(C#N)cc2c(=O)n3ccccc3nc21 returned OX1R antag-1 47, OX1R antag-2 inactive, GalR3 antag inactive, GPR7 antag inactive and CHO parental Ca inactive.
For CCCCNS(=O)(=O)c1ccc2nc(SCC(=O)Nc3sccc3C#N)[nH]c2c1 the results were OX1R antag-1 76, OX1R antag-2 54, GalR3 antag inactive, GPR7 antag inactive and CHO parental Ca 47.
CCCS(=O)(=O)NC(=O)C1(C)CCCN(C(=O)c2cc(C)nn2C(C)(C)C)C1 (stereo not drawn) was read as GalR3 antag inactive.
`Cc1c(=O)n(OCc2cccc(F)c2)c2ccccc2[n+]1[O-]` gave OX1R antag-1 42, OX1R antag-2 inactive, GalR3 antag inactive, GPR7 antag inactive and CHO parental Ca inactive.
`C=CCCC1CN(Cc2ccc(OC)cc2)S(=O)(=O)c2c(Oc3cc(C)c(C)c(C)c3)cccc2O1` (stereo not drawn) gave GalR3 antag inactive.
Cc1noc(/C=C/Nc2ccc(F)cc2F)c1[N+](=O)[O-] was read as OX1R antag-1 inactive, OX1R antag-2 inactive, GalR3 antag inactive, GPR7 antag inactive and CHO parental Ca inactive.
CCCCCN(C(=O)CCC(=O)OCc1cccc(C(F)(F)F)c1)c1c(N)n(CCCC)c(=O)[nH]c1=O was read as OX1R antag-1 inactive, OX1R antag-2 inactive, GalR3 antag inactive, GPR7 antag inactive and CHO parental Ca inactive.
`O=C(N=C1N=C2C=CC(Br)=CN2Cc2ccccc21)c1ccc([N+](=O)[O-])cc1[N+](=O)[O-]` gave OX1R antag-1 45, OX1R antag-2 inactive, GalR3 antag inactive, GPR7 antag inactive and CHO parental Ca inactive.
Cc1c(C(=O)OCC(=O)Nc2ccc(S(N)(=O)=O)cc2)oc2c1ccc1ccccc12 was read as OX1R antag-1 inactive, OX1R antag-2 inactive, GalR3 antag inactive, GPR7 antag inactive and CHO parental Ca 41.
Cc1ccc(S(=O)(=O)N(C)C)cc1NC(=O)C(C)OC(=O)CC1CC2CCC1C2 (stereo not drawn) was read as GalR3 antag inactive.
C[C@@H]1CN([C@H](C)CO)C(=O)CCCn2nncc2CO[C@@H]1CN(C)S(=O)(=O)c1ccc(F)cc1 was read as GalR3 antag inactive.
`c1ccc(-c2cc3nccc(-c4ccccn4)n3n2)cc1` gave OX1R antag-1 48.4, OX1R antag-2 inactive, GalR3 antag inactive, GPR7 antag inactive and CHO parental Ca inactive.
Screening Cn1c(C(=O)N2CCC(C(=O)N3CCOCC3)CC2)cc2sccc21 returned OX1R antag-1 inactive, OX1R antag-2 inactive, GPR7 antag 20 and CHO parental Ca inactive.
O=C(Nc1nnc([C@H]2C[C@H](O)[C@@H](CO)O2)s1)C(c1ccccc1)c1ccccc1 was read as GalR3 antag inactive.
C[C@@H](c1ccccc1)N1C[C@@H](COCc2ccccc2)Oc2cc(N3CCC[C@H]3CO)ccc2S1(=O)=O was read as GalR3 antag inactive.
`CCCNC(=O)c1cc(C2CCCN(C(=O)c3ccc(OC)cc3)C2)on1` (stereo not drawn) gave GalR3 antag inactive.
For COc1cccc(NC(=O)CN(C)C(=O)CSc2nc3ccccc3s2)c1 the results were OX1R antag-1 54, OX1R antag-2 inactive, GalR3 antag inactive and CHO parental Ca inactive.
Screening Cc1ccc(S(=O)(=O)N2C[C@H]3C(=O)C[C@@H](c4cccc(Cl)c4)N(S(=O)(=O)c4ccc(C)cc4)[C@H]3C[C@H]2c2ccccc2)cc1 returned GalR3 antag inactive.
`COc1cc(CNC(C)(C)CO)cc(Br)c1OCc1ccc(Cl)cc1` gave OX1R antag-1 inactive, OX1R antag-2 inactive, GalR3 antag inactive, GPR7 antag 37 and CHO parental Ca inactive.
Screening COC(=O)c1cn(CC(C)n2c(=O)c3ccccc3n2Cc2cc(C(C)C)no2)nn1 (stereo not drawn) returned GalR3 antag inactive.
COc1ccc(/C(O)=C2/C(=O)C(=O)N(CCN(C)C)C2c2ccccn2)cc1OC (stereo not drawn) was read as OX1R antag-1 inactive, OX1R antag-2 inactive, GalR3 antag inactive, GPR7 antag inactive and CHO parental Ca inactive.
CCOC(=O)N1CCN(C(=O)CS(=O)(=O)c2cn(Cc3ccc(F)cc3)c3ccccc23)CC1 was read as OX1R antag-1 62, OX1R antag-2 inactive and CHO parental Ca inactive.
`CCOC(=O)C(C(=O)Nc1ccccn1)C1CCCCC1` (stereo not drawn) gave OX1R antag-1 inactive, OX1R antag-2 inactive, GalR3 antag inactive, GPR7 antag inactive and CHO parental Ca inactive.
O=C(N/C(=C/c1cccc([N+](=O)[O-])c1)C(=O)N1CCOCC1)c1ccccc1Br was read as OX1R antag-1 58, OX1R antag-2 inactive, GalR3 antag inactive, GPR7 antag inactive and CHO parental Ca inactive.
